According to ChEMBL document CHEMBL1212834, “Pyrido[2,3-b]pyrazines, discovery of TRPV1 antagonists with reduced potential for the formation of reactive metabolites” (Bioorg Med Chem Lett, 2010):

Experiments:
[1] = target: T1, Transient receptor potential cation channel subfamily V member 1 (Rattus norvegicus, UniProt O35433); assay type: functional, tissue-based, Sprague-Dawley, Dorsal root ganglion; conditions: read-out: IC50
[2] = test system: Rattus norvegicus; assay: Plasma concentration in Sprague-Dawley rat carrageenan-induced thermal hyperalgesia model at 1 mg/kg, po; assay type: ADME, organism-based; set-up: dose 1 mg/kg, route oral; conditions: in vivo
Procedure, shortened: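 Plasma sampled immediately after the carrageenan thermal hyperalgesia experiment, following oral dosing as a suspension in 0.5% methocel.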

[3] = test system: Rattus norvegicus; assay: Antiinflammatory activity in rat assessed as inhibition of complete Freund's adjuvant-induced hind paw edema at 1 mg/kg, po administered 1 day after complete Freund's adjuvant challenge QD for 3 consecutive days measured at 24 hrs post dose on day 3; assay type: functional
Procedure, shortened: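 CFA 200 µL injected intraplantar into the left hind paw. From the next day, 1, 3 or 10 mg/kg po once daily for 3 days as a suspension in 0.5% methocel.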

[4] = Plasma concentration in rat complete Freund's adjuvant-induced inflammation model at 3 mg/kg, po QD for 3 consecutive days measured at 2 hrs post dose on day 2; assay type: ADME, organism-based; set-up: dose 3 mg/kg, route oral
Procedure, shortened: (§1)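 CFA (200 µL) injected intraplantar into left hind paw; next day rats dosed orally once daily for three consecutive days (1, 3 or 10 mg/kg, suspension in 0.5% methocel). Separate cohort: plasma sampled each day 2 h after dosing.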

[5] = Apparent permeability across MDCK cell membrane; assay type: ADME, cell-based, Canis lupus familiaris; conditions: dog
Procedure, shortened: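 Permeability across MDCK cell monolayers, reported as Papp. Efflux ratio calculated as (B→A)/(A→B).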

[6] = organism: Canis familiaris; assay: Cardiotoxicity in dog assessed as effect on ECG intervals at plasma concentration of up to 24 uM; assay type: toxicity, organism-based, Canis lupus familiaris
[7] = target: T1, Transient receptor potential cation channel subfamily V member 1; assay: Antagonist activity at Sprague-Dawley rat dorsal root ganglion TRPV1 assessed as inhibition of pH-induced receptor activation; assay type: functional, tissue-based
Procedure, shortened: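 Rat TRPV1 activated by low pH (5.0–5.5); inhibition measured and IC50 given as the mean of ≥3 experiments.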

[8] = test system: Liver microsomes; assay: Metabolic stability in human liver microsomes assessed per mg of protein after 1 hr
[9] = Cmax in rat at 10 mg/kg, po; assay type: ADME, organism-based; set-up: dose 10 mg/kg, route oral; conditions: in vivo
Procedure, shortened: (§2)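 Oral PK at the dose in the line, given as a suspension in 0.5% methocel. […] Reported as mean ± error.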

[10] = Cmax in rhesus monkey at 1 mg/kg, po; assay type: ADME, organism-based, Macaca mulatta; set-up: dose 1 mg/kg, route oral; conditions: in vivo
Procedure, shortened: as §2

[11] = Plasma concentration in rat complete Freund's adjuvant-induced inflammation model at 3 mg/kg, po at 2 hrs on third day; assay type: ADME, organism-based; set-up: dose 3 mg/kg, route oral
Procedure, shortened: as §1

[12] = target: Transient receptor potential cation channel subfamily V member 1 (Homo sapiens, UniProt Q8NER1); assay: Antagonist activity at human TRPV1 assessed as inhibition of capsaicin-induced receptor activation by FLIPR assay; assay type: functional
Transient receptor potential cation channel subfamily V member 1 (Homo sapiens, UniProt Q8NER1), sequence (Q8NER1 whole entry): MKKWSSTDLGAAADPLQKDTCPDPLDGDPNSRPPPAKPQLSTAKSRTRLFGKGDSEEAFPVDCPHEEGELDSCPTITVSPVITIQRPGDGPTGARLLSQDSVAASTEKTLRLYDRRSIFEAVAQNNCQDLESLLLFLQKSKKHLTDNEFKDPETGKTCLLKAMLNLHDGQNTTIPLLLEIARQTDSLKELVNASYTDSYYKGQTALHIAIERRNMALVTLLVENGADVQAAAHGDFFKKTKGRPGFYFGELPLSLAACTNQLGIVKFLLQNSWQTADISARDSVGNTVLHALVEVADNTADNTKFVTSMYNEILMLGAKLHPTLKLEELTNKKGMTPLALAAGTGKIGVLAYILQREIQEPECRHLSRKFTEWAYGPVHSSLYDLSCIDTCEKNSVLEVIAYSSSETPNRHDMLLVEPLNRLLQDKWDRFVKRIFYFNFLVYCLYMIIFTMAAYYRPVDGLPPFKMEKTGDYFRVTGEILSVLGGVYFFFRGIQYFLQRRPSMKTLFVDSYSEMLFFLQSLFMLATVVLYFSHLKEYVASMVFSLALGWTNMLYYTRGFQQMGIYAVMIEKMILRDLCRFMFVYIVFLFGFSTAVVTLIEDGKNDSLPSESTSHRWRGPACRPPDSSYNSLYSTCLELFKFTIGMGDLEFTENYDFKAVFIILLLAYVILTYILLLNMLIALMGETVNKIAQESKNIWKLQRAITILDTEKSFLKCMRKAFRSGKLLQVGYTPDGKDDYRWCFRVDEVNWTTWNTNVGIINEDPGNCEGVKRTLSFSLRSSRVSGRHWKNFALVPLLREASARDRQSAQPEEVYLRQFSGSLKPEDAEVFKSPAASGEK
Procedure, shortened: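 Human TRPV1 activated by capsaicin; inhibition read by FLIPR. IC50 is the mean of ≥3 experiments.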

[13] = AUC (0 to 24 hrs) in rat at 10 mg/kg, po; assay type: ADME, organism-based; set-up: time < 24 hr, dose 10 mg/kg, route oral; conditions: plasma
Procedure, shortened: as §2

[14] = AUC (0 to 24 hrs) in rat brain at 10 mg/kg, po; assay type: ADME, organism-based; set-up: time < 24 hr, dose 10 mg/kg, route oral
[15] = Plasma concentration in rat complete Freund's adjuvant-induced inflammation model at 1 mg/kg, po QD for 3 consecutive days measured at 2 hrs post dose on day 1; assay type: ADME, organism-based; set-up: dose 1 mg/kg, route oral
Procedure, shortened: as §1

[16] = organism: Canis familiaris; assay: Cardiotoxicity in dog assessed as effect on heart rate at plasma concentration of up to 24 uM; assay type: toxicity, organism-based, Canis lupus familiaris
[17] = Ratio of drug level in brain to plasma in rat at 10 mg/kg, po; assay type: ADME, organism-based; set-up: dose 10 mg/kg, route oral; conditions: read-out: BPR
[18] = AUC (0 to 24 hrs) in dog at 1 mg/kg, po; assay type: ADME, organism-based, Canis lupus familiaris; set-up: time < 24 hr, dose 1 mg/kg, route oral; conditions: plasma
Procedure, shortened: as §2

[19] = Cmax in rat brain at 10 mg/kg, po; assay type: ADME, organism-based; set-up: dose 10 mg/kg, route oral
[20] = Volume of distribution in rat at 1 mg/kg, iv; assay type: ADME, organism-based; set-up: dose 1 mg/kg, route intravenous; conditions: in vivo
Procedure, shortened: (§3)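 Intravenous dose of 1 mg/kg given as a solution in 3:1 PEG300:water to rat, dog or rhesus monkey. Plasma PK parameters (T1/2, clearance, Vd) derived.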

[21] = test system: Rattus norvegicus; assay: Antiinflammatory activity in Sprague-Dawley rat assessed as inhibition of carrageenan-induced thermal hyperalgesia at 1 mg/kg, po administered 3.5 hrs after carrageenan challenge measured after 5 hrs; assay type: functional
Procedure, shortened: (§4)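 Rat carrageenan-induced thermal hyperalgesia. Dosed orally as a suspension in 0.5% methocel; % inhibition reported at each dose.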

[22] = Volume of distribution in rhesus monkey at 1 mg/kg, iv; assay type: ADME, organism-based, Macaca mulatta; set-up: dose 1 mg/kg, route intravenous; conditions: in vivo
Procedure, shortened: as §3

[23] = target: Voltage-gated inwardly rectifying potassium channel KCNH2 (Homo sapiens, UniProt Q12809); assay: Inhibition of human hERG
Voltage-gated inwardly rectifying potassium channel KCNH2, sequence (Q12809 whole entry): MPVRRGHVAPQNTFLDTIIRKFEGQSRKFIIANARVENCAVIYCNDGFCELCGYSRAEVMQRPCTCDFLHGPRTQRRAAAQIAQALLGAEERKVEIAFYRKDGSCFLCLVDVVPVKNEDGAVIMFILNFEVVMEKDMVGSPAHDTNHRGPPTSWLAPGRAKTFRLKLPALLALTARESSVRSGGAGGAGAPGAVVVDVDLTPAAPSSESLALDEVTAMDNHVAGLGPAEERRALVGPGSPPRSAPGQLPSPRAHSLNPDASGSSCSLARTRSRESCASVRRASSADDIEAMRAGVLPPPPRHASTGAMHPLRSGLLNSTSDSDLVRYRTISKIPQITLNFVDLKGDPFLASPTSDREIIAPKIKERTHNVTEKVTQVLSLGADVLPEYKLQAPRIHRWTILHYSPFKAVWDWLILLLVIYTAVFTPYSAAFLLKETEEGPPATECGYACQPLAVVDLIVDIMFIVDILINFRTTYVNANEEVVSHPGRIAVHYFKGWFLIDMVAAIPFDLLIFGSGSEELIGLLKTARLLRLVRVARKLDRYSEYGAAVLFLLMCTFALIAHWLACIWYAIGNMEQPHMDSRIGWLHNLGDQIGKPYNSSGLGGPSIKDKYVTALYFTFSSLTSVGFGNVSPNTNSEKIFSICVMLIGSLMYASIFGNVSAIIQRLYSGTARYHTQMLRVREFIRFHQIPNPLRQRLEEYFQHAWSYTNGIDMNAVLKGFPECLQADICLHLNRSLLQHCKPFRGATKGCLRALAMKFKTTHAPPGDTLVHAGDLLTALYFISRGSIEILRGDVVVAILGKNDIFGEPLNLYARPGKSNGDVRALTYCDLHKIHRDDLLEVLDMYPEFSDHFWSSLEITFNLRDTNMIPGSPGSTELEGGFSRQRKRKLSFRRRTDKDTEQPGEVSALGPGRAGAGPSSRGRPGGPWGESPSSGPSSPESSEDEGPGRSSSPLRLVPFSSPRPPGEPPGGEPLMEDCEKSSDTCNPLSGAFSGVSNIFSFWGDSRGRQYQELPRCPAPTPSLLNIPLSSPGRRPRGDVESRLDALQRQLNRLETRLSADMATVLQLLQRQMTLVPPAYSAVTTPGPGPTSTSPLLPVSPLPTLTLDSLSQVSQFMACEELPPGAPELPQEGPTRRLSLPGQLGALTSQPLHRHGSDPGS

[24] = Cmax in dog at 1 mg/kg, po; assay type: ADME, organism-based, Canis lupus familiaris; set-up: dose 1 mg/kg, route oral; conditions: in vivo
Procedure, shortened: as §2

[25] = test system: Rattus norvegicus; assay: Plasma concentration in Sprague-Dawley rat carrageenan-induced thermal hyperalgesia model at 3 mg/kg, po; assay type: ADME, organism-based; set-up: dose 3 mg/kg, route oral; conditions: in vivo
Procedure, shortened: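 Rats given compound orally as a suspension in 0.5% methocel in the carrageenan-induced thermal hyperalgesia model. Plasma sampled immediately after the CITH experiment.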

[26] = AUC (0 to 24 hrs) in rat at 100 mg/kg, po; assay type: ADME, organism-based; set-up: time < 24 hr, dose 100 mg/kg, route oral; conditions: plasma
Procedure, shortened: as §2

[27] = test system: Liver microsomes; assay: Metabolic stability in rat liver microsomes assessed per mg of protein at 8.1 mg/kg, po after 2 to 24 hrs; assay type: ADME, organism-based, Microsome; set-up: dose 8.1 mg/kg, route oral
[28] = test system: Rattus norvegicus; assay: Antiinflammatory activity in Sprague-Dawley rat assessed as inhibition of carrageenan-induced thermal hyperalgesia at 3 mg/kg, po administered 3.5 hrs after carrageenan challenge measured after 5 hrs; assay type: functional
Procedure, shortened: as §4

[29] = Cmax in rat at 1 mg/kg, po; assay type: ADME, organism-based; set-up: dose 1 mg/kg, route oral; conditions: in vivo
Procedure, shortened: as §2

[30] = Cmax in rat at 100 mg/kg, po; assay type: ADME, organism-based; set-up: dose 100 mg/kg, route oral; conditions: in vivo
Procedure, shortened: as §2

T1 sequence (O35433 whole entry): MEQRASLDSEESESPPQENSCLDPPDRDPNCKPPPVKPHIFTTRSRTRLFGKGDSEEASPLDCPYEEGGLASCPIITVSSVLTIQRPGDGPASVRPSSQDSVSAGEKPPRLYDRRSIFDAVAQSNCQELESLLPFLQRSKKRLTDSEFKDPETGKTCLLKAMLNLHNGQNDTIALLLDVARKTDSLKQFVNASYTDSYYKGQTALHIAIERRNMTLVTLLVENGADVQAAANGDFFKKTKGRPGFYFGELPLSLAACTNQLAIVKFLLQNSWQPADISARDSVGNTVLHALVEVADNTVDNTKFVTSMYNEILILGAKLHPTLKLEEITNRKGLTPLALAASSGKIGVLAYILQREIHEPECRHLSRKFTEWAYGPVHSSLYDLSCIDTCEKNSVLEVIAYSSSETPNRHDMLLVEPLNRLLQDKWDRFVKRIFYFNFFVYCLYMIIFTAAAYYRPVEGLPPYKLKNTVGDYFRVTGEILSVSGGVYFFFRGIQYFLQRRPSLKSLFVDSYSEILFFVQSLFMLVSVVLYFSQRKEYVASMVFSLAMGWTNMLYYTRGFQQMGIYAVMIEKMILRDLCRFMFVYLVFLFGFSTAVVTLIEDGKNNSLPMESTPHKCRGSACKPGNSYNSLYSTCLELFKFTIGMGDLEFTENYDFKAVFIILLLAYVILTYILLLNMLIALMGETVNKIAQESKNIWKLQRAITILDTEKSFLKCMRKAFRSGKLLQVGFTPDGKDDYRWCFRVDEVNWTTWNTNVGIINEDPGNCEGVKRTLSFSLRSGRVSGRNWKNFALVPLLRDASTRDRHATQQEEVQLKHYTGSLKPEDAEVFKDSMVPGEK

Structure (SMILES): NC(=O)c1cnc(-c2cnc3c(Nc4ccc(C(F)(F)F)cn4)ccnc3n2)c(C(F)(F)F)c1
- IC50 [1]: 1.3 nM
- concentration [2]: 240 nM
- inhibition in vivo at 1 mg/kg [3]: 42%
- concentration at 2 h [4]: 1100 nM
- Papp [5]: 34 ×10⁻⁶ cm/s
- Activity [6]: Non-toxic
- IC50 [7]: 1.3 nM
- Stability [8]: 8 pmol
- Cmax [9]: 2100 nM
- Cmax [10]: 700 nM
- concentration at 2 h [11]: 1280 nM
- IC50 [12]: 0.8 nM
- AUC(0-t) at 24 h [13]: 29.9 µM·h
- AUC(0-t) at 24 h [14]: 3.4 µM·h
- concentration at 2 h [15]: 270 nM
- Activity [16]: Non-toxic
- Kp [17]: 0.1
- AUC(0-t) at 24 h [18]: 2.7 µM·h
- Cmax [19]: 300 nM
- Vd [20]: 4.3 L/kg
- inhibition in vivo at 1 mg/kg [21]: 49%
- Vd [22]: 1 L/kg
- IC50 [23]: 5900 nM
- Cmax [24]: 500 nM
- concentration [25]: 1090 nM
- AUC(0-t) at 24 h [26]: 268 µM·h
- Stability [27]: < 10 pmol
- inhibition in vivo at 3 mg/kg [28]: 74%
- Cmax [29]: 300 nM
- Cmax [30]: 15000 nM
